{
  "source": "paper PMC5532717",
  "about": "(ACS Central Science, 2017)",
  "key": {"GBA2": {"target": "T1, GBA2 (Homo sapiens, UniProt Q9HCG7)", "T1 sequence (Q9HCG7 1-927)": "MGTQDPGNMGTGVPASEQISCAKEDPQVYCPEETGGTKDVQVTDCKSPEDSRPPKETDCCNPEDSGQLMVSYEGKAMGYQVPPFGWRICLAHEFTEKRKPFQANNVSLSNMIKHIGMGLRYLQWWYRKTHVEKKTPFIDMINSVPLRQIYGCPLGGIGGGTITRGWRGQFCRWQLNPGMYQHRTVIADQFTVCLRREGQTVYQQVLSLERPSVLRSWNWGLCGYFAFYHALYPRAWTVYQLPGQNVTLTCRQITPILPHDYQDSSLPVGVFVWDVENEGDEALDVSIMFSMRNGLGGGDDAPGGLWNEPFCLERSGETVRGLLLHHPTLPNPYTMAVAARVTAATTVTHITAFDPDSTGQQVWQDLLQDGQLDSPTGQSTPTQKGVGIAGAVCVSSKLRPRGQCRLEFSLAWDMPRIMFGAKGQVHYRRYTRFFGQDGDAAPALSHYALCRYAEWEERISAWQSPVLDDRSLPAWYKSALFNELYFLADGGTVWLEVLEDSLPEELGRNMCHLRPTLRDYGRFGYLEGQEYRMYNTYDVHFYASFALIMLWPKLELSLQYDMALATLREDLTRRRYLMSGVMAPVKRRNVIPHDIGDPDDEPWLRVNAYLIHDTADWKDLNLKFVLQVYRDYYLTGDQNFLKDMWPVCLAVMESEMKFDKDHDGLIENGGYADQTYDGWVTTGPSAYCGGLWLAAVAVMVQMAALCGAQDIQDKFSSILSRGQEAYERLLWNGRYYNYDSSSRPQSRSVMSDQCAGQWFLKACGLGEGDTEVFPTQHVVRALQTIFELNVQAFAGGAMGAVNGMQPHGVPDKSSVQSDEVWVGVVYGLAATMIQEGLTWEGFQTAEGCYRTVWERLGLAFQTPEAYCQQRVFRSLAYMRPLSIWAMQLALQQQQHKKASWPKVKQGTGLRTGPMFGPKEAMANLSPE", "experiment": "In vitro apparent IC50, GBA2 overexpressing HEK293T lysate, 4-MU-β-Glc", "format": "biochemical", "method_in_brief": "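The enzyme source was GBA2-overexpressing HEK293T lysate or recombinant human GAA. It was preincubated 30 min at 37 °C with a range of test compound concentrations, then transferred into 4-MU glucoside substrate mixture to measure residual activity. Quenched with 1 M NaOH–glycine pH 10.3; 4-MU fluorescence at λex 366/λem 445 nm. Apparent IC50 is the mean of three technical replicates.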"}, "GBA3": {"target": "T2, GBA3 (Homo sapiens, UniProt Q9H227)", "T2 sequence (Q9H227 1-469)": "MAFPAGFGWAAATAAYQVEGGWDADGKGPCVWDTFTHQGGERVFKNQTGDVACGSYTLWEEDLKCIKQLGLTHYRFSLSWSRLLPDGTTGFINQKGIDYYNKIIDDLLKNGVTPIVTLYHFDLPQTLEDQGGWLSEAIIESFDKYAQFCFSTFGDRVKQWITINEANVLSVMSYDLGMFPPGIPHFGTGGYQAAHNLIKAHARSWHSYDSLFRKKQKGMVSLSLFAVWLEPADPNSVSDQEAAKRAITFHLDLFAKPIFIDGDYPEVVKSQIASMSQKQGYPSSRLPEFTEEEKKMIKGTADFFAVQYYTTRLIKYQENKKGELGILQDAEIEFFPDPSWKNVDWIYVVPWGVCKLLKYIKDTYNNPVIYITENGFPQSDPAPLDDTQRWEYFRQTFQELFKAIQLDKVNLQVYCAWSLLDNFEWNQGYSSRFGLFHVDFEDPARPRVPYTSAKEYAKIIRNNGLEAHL", "experiment": "Competitive ABPP against β-glucosidase probe 14, GBA3+ HEK293T lysate", "format": "biochemical", "conditions": "5 from 30 to 0 μM, 1 h at 37 °C, pH 6.0"}},
  "data": [
    {"smiles": "O=S1(=O)O[C@@H]2[C@H](O)[C@@H](O)[C@H](O)[C@@H](CO)[C@@H]2O1", "note": "[Compound 5, 1,6-epi-cyclophellitol cyclosulfate]", "values": [
      {"measurement": "IC50", "setting": "GBA2", "value": "> 100", "unit": "µM"},
      {"measurement": "inhibition of probe 14 labeling of GBA3", "setting": "GBA3", "value": "no inhibition"}
    ]}
  ]
}
